Columns and labels:
[1] = tested on: Trypanosoma brucei; assay: Antitrypanosomal activity against Trypanosoma brucei BS427 after 48 hrs by Alamar blue assay; format: functional, organism-based
Outline: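 Bloodstream-form T. b. brucei s427 wild type, grown in HMI-9 + 10% FCS at 37 °C, 5% CO2. Parasites seeded at 4 × 10^4 cells/mL onto 11-point 1:2 serial dilutions from a 200 μM stock in medium; drug-free well as control. After 48 h, Alamar Blue (0.49 mM in PBS) added, 24 h more; fluorescence ex 544/em 590 nm. EC50 fitted; duplicate, repeated three times.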

[2] = Chemical stability of the compound in phosphate buffer saline at pH 7.4 assessed as half life; format: physicochemical; settings: for t1/2: buffer; for half-life: phosphate buffer saline
Outline: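 Compound incubated in phosphate buffer, pH 7.4, 37 °C, to follow chemical hydrolysis; half-life reported in hours.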

[3] = tested on: Blood; assay: Half life in mouse blood; format: ADME, tissue-based
Outline: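 Prodrugs incubated in mouse blood to gauge their stability toward esterases. Half-life reported in minutes.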

[4] = Chemical stability of the compound in phosphate buffer saline at pH 2 assessed as half life; format: physicochemical
[5] = tested on: Liver microsomes; assay: Clearance in pooled human liver microsomes at 0.5 uM; format: ADME, Microsome
Outline: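 Pooled human liver microsomes (0.5 mg/mL in 50 mM potassium phosphate, pH 7.4) with compound at 0.5 μM; reaction started with excess NADPH. Samples at 0, 3, 6, 9, 15, 30 min, quenched in acetonitrile with internal standard, centrifuged, analysed by UPLC-MS/MS. Rate constant from exponential decay of compound/internal standard peak-area ratio; clearance given as mL/min/g.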

[6] = Trypanosoma brucei, BS427, 48 h, read-out: EC50

| half-life [2] [h] | Structure (SMILES) | EC50 [1, 6] [nM] | t1/2 [2] [h] | t1/2 [3] [h] | EC50 [1] | t1/2 [4] [h] | CL [5] [mL/min/g] |
| --- | --- | --- | --- | --- | --- | --- | --- |
|  | CC1(C)O[C@H](COP(=O)(O)O)[C@H](C(=O)NO)O1 | > 330000 |  |  |  |  |  |
|  | CCOC(=O)[C@H](NP(=O)(OC[C@H]1OC(C)(C)O[C@H]1C(=O)NO)Oc1ccccc1)C(C)C (some centres not stated) | 240 | 61 | 2 |  |  |  |
|  | CCOC(=O)[C@H](NP(=O)(OC[C@H]1OC(C)(C)O[C@H]1C(=O)NO)Oc1ccc(OC)cc1)C(C)C (some centres not stated) | 110 |  |  |  |  |  |
| 0.85 | COC(=O)[C@@H](C)NP(=O)(OC[C@H]1OC(C)(C)O[C@H]1C(=O)NO)Oc1ccc([N+](=O)[O-])cc1 (some centres not stated) | 43800 |  |  |  |  |  |
|  | CCOC(=O)[C@@H](C)NP(=O)(OC[C@H]1OC(C)(C)O[C@H]1C(=O)NO)Oc1ccccc1 (some centres not stated) | 780 | 29 | < 0.25 |  |  |  |
|  | COC(=O)[C@H](NP(=O)(OC[C@H]1OC(C)(C)O[C@H]1C(=O)NO)Oc1ccccc1)C(C)C (some centres not stated) | 360 | 21 | 0.75 |  |  |  |
|  | CC1(C)O[C@H](COP2(=O)OCc3ccccc3O2)[C@H](C(=O)NO)O1 (some centres not stated) |  |  |  | Not Active |  |  |
|  | COC(=O)[C@H](NP(=O)(OC[C@H]1OC(C)(C)O[C@H]1C(=O)NO)Oc1ccc(C)cc1)C(C)C (some centres not stated) | 150 | 45 |  |  | 28 |  |
|  | CCOC(=O)[C@@H](C)NP(=O)(OC[C@H]1OC(C)(C)O[C@H]1C(=O)NO)Oc1ccc(C)cc1 (some centres not stated) | 180 | 34 |  |  |  |  |
|  | CCOC(=O)[C@H](NP(=O)(OC[C@H]1OC(C)(C)O[C@H]1C(=O)NO)Oc1ccc(C)cc1)C(C)C (some centres not stated) | 40 | 25 | 0.75 |  | 15 |  |
|  | CCOC(=O)[C@H](NP(=O)(OC[C@H]1OC(C)(C)O[C@H]1C(=O)NO)Oc1cccc(C)c1C)C(C)C (some centres not stated) | 50 | 48 | 1 |  | 10 |  |
| 30 | COC(=O)[C@@H](C)NP(=O)(OC[C@H]1OC(C)(C)O[C@H]1C(=O)NO)Oc1cccc(C)c1C (some centres not stated) | 270 |  |  |  |  |  |
|  | CC(C)[C@@H](NP(=O)(OC[C@H]1OC(C)(C)O[C@H]1C(=O)NO)Oc1ccccc1)C(=O)OC(C)(C)C (some centres not stated) | 90 | 68 | 2 |  | 28 | 5 |
|  | COC(=O)CNP(=O)(OC[C@H]1OC(C)(C)O[C@H]1C(=O)NO)Oc1ccccc1 (some centres not stated) | 11400 |  | < 0.25 |  |  |  |
|  | COC(=O)[C@@H](C)NP(=O)(OC[C@H]1OC(C)(C)O[C@H]1C(=O)NO)Oc1ccc(C)cc1 (some centres not stated) | 310 | 30 | < 0.25 |  |  |  |
|  | COC(=O)[C@@H](C)NP(=O)(OC[C@H]1OC(C)(C)O[C@H]1C(=O)NO)Oc1ccc(OC)cc1 (some centres not stated) | 3790 |  |  |  | 8.5 |  |
|  | Cc1cccc(OP(=O)(N[C@@H](C(=O)OC(C)(C)C)C(C)C)OC[C@H]2OC(C)(C)O[C@H]2C(=O)NO)c1C (some centres not stated) | 8 | > 24 | > 8 |  |  | 10 |

| Structure (SMILES) | half-life [2] [h] | EC50 [1, 6] [nM] | t1/2 [2] [h] | t1/2 [3] [h] | EC50 [1] | t1/2 [4] [h] | CL [5] [mL/min/g] |
| --- | --- | --- | --- | --- | --- | --- | --- |
| COC(=O)[C@@H](C)NP(=O)(OC[C@H]1OC(C)(C)O[C@H]1C(=O)NO)Oc1ccccc1 (some centres not stated) | 5 |  |  | < 0.25 |  |  |  |

Reference: ChEMBL document CHEMBL1212884, “Aryl phosphoramidates of 5-phospho erythronohydroxamic acid, a new class of potent trypanocidal compounds” (J Med Chem, 2010)
